# Source: ChEMBL document CHEMBL1629527, “In vitro antifungal activities of bis(alkylpyridinium)alkane compounds against pathogenic yeasts and molds” (Antimicrob Agents Chemother, 2010)
# What was measured:
# [1] = system: Cryptococcus gattii species complex; assay: Antifungal activity against Cryptococcus gattii after 24 to 72 hrs by broth microdilution method; format: functional, Cryptococcus bacillisporus
# Outline: (§1)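 Broth microdilution MIC per CLSI M27-A3 (yeasts) or M38-A2 (molds). RPMI 1640 with L-glutamine, without bicarbonate, buffered to pH 7.0 with 0.165 M MOPS. Final test range for the compounds was 0.175–87.5 μM. Incubation at 35°C with visual reading at 24–72 h. MIC was the lowest concentration giving 100% inhibition versus the growth control (azoles 50% or 100%, by organism). Each isolate was run in duplicate in two independent experiments.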
# Candida albicans [2] = assay: Antifungal activity against Candida albicans after 48 to 72 hrs; format: functional
# Outline: (§2)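 MFC: after the MIC read, 30-μl aliquots from each well without visible growth were plated onto Sabouraud dextrose agar and incubated at 35°C. Reading was at 48–72 h for yeasts and up to 7 days for molds. MFC was the lowest concentration with no colonies.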
# Candida tropicalis [3] = assay: Antifungal activity against Candida tropicalis after 48 to 72 hrs; format: functional; outline: as §2
# Nakaseomyces glabratus [4] = assay: Antifungal activity against Candida glabrata after 48 to 72 hrs; format: functional; outline: as §2
# Candida parapsilosis [5] = assay: Antifungal activity against Candida parapsilosis after 48 to 72 hrs; format: functional; outline: as §2
# Pichia kudriavzevii [6] = assay: Antifungal activity against Candida krusei after 48 to 72 hrs; format: functional; outline: as §2
# Candida dubliniensis [7] = assay: Antifungal activity against Candida dubliniensis after 48 to 72 hrs; format: functional; outline: as §2
# [8] = system: Meyerozyma guilliermondii; assay: Antifungal activity against Candida guilliermondii after 48 to 72 hrs; format: functional; outline: as §2
# Rhizopus arrhizus [9] = assay: Antifungal activity against Rhizopus oryzae 05-203111 after 48 to 72 hrs; format: functional
# Outline: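 After the broth microdilution MIC read, suspension from every well without visible growth was plated onto Sabouraud dextrose agar and incubated at 35°C, up to 7 days for molds. MFC was taken as the lowest drug concentration with no colonies.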
# Candida albicans [10] = assay: Antifungal activity against Candida albicans after 24 to 72 hrs by broth microdilution method; format: functional
# Outline: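 CLSI M27-A3 broth microdilution for yeasts in RPMI 1640 with L-glutamine and no bicarbonate, buffered with 0.165 M MOPS to pH 7.0. Compounds were dissolved in water and tested at 0.175–87.5 μM final, 35°C. MIC was read visually at 24–72 h as 100% inhibition versus growth control. For MFC, 30 μl from clear wells went onto SDA at 35°C for 48–72 h, reading the lowest concentration without colonies. Duplicates, two independent runs.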
# Candida tropicalis [11] = assay: Antifungal activity against Candida tropicalis after 24 to 72 hrs by broth microdilution method; format: functional; outline: as §1
# Nakaseomyces glabratus [12] = assay: Antifungal activity against Candida glabrata after 24 to 72 hrs by broth microdilution method; format: functional; outline: as §1
# Candida parapsilosis [13] = assay: Antifungal activity against Candida parapsilosis after 24 to 72 hrs by broth microdilution method; format: functional; conditions: Lodderomyces parapsilosis; outline: as §1
# Pichia kudriavzevii [14] = assay: Antifungal activity against Candida krusei after 24 to 72 hrs by broth microdilution method; format: functional; outline: as §1
# Candida dubliniensis [15] = assay: Antifungal activity against Candida dubliniensis after 24 to 72 hrs by broth microdilution method; format: functional; outline: as §1
# [16] = system: Meyerozyma guilliermondii; assay: Antifungal activity against Candida guilliermondii after 24 to 72 hrs by broth microdilution method; format: functional; outline: as §1
# Cryptococcus neoformans [17] = assay: Antifungal activity against Cryptococcus neoformans 05-202523 after 48 to 72 hrs; format: functional; outline: as §2
# Exophiala spinifera = assay: Antifungal activity against Exophiala spinifera 03-200803 after 24 to 72 hrs by broth microdilution method; format: functional
# Outline: (§3)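 Mold isolates subcultured on potato dextrose agar, then tested by CLSI M38-A2 broth microdilution in RPMI 1640 (L-glutamine, no bicarbonate) buffered to pH 7.0 with 0.165 M MOPS. Compounds were dissolved in water and tested at a final 0.175–87.5 μM. Plates were incubated at 35°C. MIC was read visually as the lowest concentration giving 100% inhibition versus the growth control. Each isolate was run in duplicate in two independent experiments.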
# Fusarium solani = assay: Antifungal activity against Fusarium solani 04-203102 after 24 to 72 hrs by broth microdilution method; format: functional; outline: as §3
# Rhizopus arrhizus [18] = assay: Antifungal activity against Rhizopus oryzae 05-203111 after 24 to 72 hrs by broth microdilution method; format: functional; outline: as §3
# Aspergillus flavus = assay: Antifungal activity against Aspergillus flavus ATCC 204304 after 24 to 72 hrs by broth microdilution method; format: functional; outline: as §1
# Lomentospora prolificans = assay: Antifungal activity against Scedosporium prolificans 05-203060 after 24 to 72 hrs by broth microdilution method; format: functional; outline: as §3
# Scedosporium apiospermum = assay: Antifungal activity against Scedosporium apiospermum 05-203100 after 24 to 72 hrs by broth microdilution method; format: functional; outline: as §3
# Lichtheimia corymbifera = assay: Antifungal activity against Absidia corymbifera 04-200170 after 24 to 72 hrs by broth microdilution method; format: functional; outline: as §1
# Aspergillus fumigatus = assay: Antifungal activity against Aspergillus fumigatus ATCC 204305 after 24 to 72 hrs by broth microdilution method; format: functional; outline: as §1
# Cryptococcus neoformans [19] = assay: Antifungal activity against Cryptococcus neoformans ATCC 90112 after 24 to 72 hrs by broth microdilution method; format: functional; outline: as §1
# Candida parapsilosis [20] = assay: Antifungal activity against Candida parapsilosis 04-202398 after 24 to 72 hrs by broth microdilution method; format: functional; conditions: Lodderomyces parapsilosis; outline: as §1
# Pichia kudriavzevii [21] = assay: Antifungal activity against Candida krusei 04-202328 after 24 to 72 hrs by broth microdilution method; format: functional; outline: as §1
# Candida parapsilosis [22] = assay: Antifungal activity against Candida parapsilosis ATCC 22019 after 24 to 72 hrs by broth microdilution method; format: functional; conditions: Lodderomyces parapsilosis; outline: as §1
# Pichia kudriavzevii [23] = assay: Antifungal activity against Candida krusei ATCC 6258 after 24 to 72 hrs by broth microdilution method; format: functional; outline: as §1
# Candida albicans [24] = assay: Antifungal activity against Candida albicans ATCC 10231 after 24 to 72 hrs by broth microdilution method; format: functional; outline: as §1
# Candida albicans [25] = assay: Antifungal activity against Candida albicans ATCC 90028 after 24 to 72 hrs by broth microdilution method; format: functional; outline: as §1
# Clavispora lusitaniae = assay: Antifungal activity against Candida lusitaniae after 24 to 72 hrs by broth microdilution method; format: functional; outline: as §1
# [26] = Antifungal activity against Exophiala jeanselmei 03-200268 after 24 to 72 hrs by broth microdilution method; format: functional; outline: as §1
smiles,measurement,setting,value
CCCCCc1cc[n+](CCCCCCCCCCCC[n+]2ccc(CCCCC)c(C)c2)cc1C.[Cl-].[Cl-],MIC,[1],0.79 µg/mL
same,MIC50,[1],0.79 µg/mL
same,MIC90,[1],0.79 µg/mL
same,MFC50,Candida albicans [2],1.56 µg/mL
same,MFC90,Candida albicans [2],1.56 µg/mL
same,MFC,Candida albicans [2]; Candida albicans,0.79 µg/mL
same,MFC50,Candida tropicalis [3],0.79 µg/mL
same,MFC90,Candida tropicalis [3],1.56 µg/mL
same,MFC,Candida tropicalis [3]; Candida tropicalis,0.39 µg/mL
same,MFC50,Nakaseomyces glabratus [4],0.79 µg/mL
same,MFC90,Nakaseomyces glabratus [4],1.56 µg/mL
same,MFC,Nakaseomyces glabratus [4]; Nakaseomyces glabratus,0.39 µg/mL
same,MFC50,Candida parapsilosis [5],49.5 µg/mL
same,MFC90,Candida parapsilosis [5],49.5 µg/mL
same,MFC,Candida parapsilosis [5]; Lodderomyces parapsilosis,49.5 µg/mL
same,MFC50,Pichia kudriavzevii [6],6.22 µg/mL
same,MFC90,Pichia kudriavzevii [6],6.22 µg/mL
same,MFC,Pichia kudriavzevii [6]; Pichia kudriavzevii,0.79 µg/mL
same,MFC50,Candida dubliniensis [7],0.79 µg/mL
same,MFC90,Candida dubliniensis [7],1.56 µg/mL
same,MFC,Candida dubliniensis [7]; Candida dubliniensis,0.79 µg/mL
same,MFC50,[8],0.79 µg/mL
same,MFC90,[8],1.56 µg/mL
same,MFC,[8]; Meyerozyma guilliermondii,0.39 µg/mL
same,MFC,Rhizopus arrhizus [9],6.3 µg/mL
same,MIC,Candida albicans [10],1.36 µg/mL
same,MIC50,Candida albicans [10],1.56 µg/mL
same,MIC90,Candida albicans [10],1.56 µg/mL
same,MIC,Candida tropicalis [11],0.79 µg/mL
same,MIC50,Candida tropicalis [11],0.79 µg/mL
same,MIC90,Candida tropicalis [11],0.79 µg/mL
same,MIC,Nakaseomyces glabratus [12],0.642 µg/mL
same,MIC50,Nakaseomyces glabratus [12],0.79 µg/mL
same,MIC90,Nakaseomyces glabratus [12],0.79 µg/mL
same,MIC,Candida parapsilosis [13],30.6 µg/mL
same,MIC50,Candida parapsilosis [13],24.9 µg/mL
same,MIC90,Candida parapsilosis [13],49.5 µg/mL
same,MIC,Pichia kudriavzevii [14],3.12 µg/mL
same,MIC50,Pichia kudriavzevii [14],3.11 µg/mL
same,MIC90,Pichia kudriavzevii [14],6.22 µg/mL
same,MIC,Candida dubliniensis [15],0.908 µg/mL
same,MIC50,Candida dubliniensis [15],0.79 µg/mL
same,MIC90,Candida dubliniensis [15],0.79 µg/mL
same,MIC,[16],0.903 µg/mL
same,MIC50,[16],0.79 µg/mL
same,MIC90,[16],1.56 µg/mL
same,MFC,Cryptococcus neoformans [17],25.3 µg/mL
same,MIC,Exophiala spinifera,0.79 µg/mL
same,MIC,Fusarium solani,12.7 µg/mL
same,MIC,Rhizopus arrhizus [18],1.58 µg/mL
same,MIC,Aspergillus flavus,12.7 µg/mL
same,MIC,Lomentospora prolificans,1.58 µg/mL
same,MIC,Scedosporium apiospermum,6.3 µg/mL
same,MIC,Lichtheimia corymbifera,50.7 µg/mL
same,MIC,Aspergillus fumigatus,25.3 µg/mL
same,MIC,Cryptococcus neoformans [19],0.79 µg/mL
same,MIC,Candida parapsilosis [20],25.3 µg/mL
same,MIC,Pichia kudriavzevii [21],6.3 µg/mL
same,MIC,Candida parapsilosis [22],0.79 µg/mL
same,MIC,Pichia kudriavzevii [23],6.3 µg/mL
same,MIC,Candida albicans [24],1.58 µg/mL
same,MIC,Candida albicans [25],1.58 µg/mL
same,MIC,Clavispora lusitaniae,2.71 µg/mL
same,MIC50,Clavispora lusitaniae,3.11 µg/mL
same,MIC90,Clavispora lusitaniae,3.11 µg/mL
same,MIC,[26],1.58 µg/mL
